Data set [1] can be described thus: Reactivity of covalent reactive group using GSH reaction assessed as pseudo-first-order reaction at 60 degC by mass spectrometry.
Data set [2] is described as follows: GSH reactivity assessed as reaction half life through transition state modeling at pH 7.4. Type of data set: physicochemical. To be noted: glutathione (GSH) reaction mixture.
Data set [3] is described as follows: Reactivity of covalent reactive group using GSH reaction assessed as pseudo-first-order reaction at 37 degC by mass spectrometry. An outline of the steps: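 Automated liquid handler at 37 °C under N2 with degassed solutions. The mix holds 1 mM electrophile, 10 mM GSH and 0.10 mM indoprofen internal standard in 100 mM potassium phosphate pH 7.4:ACN 90:10. Sampling was hourly for 7 h, each sample diluted 10-fold in water. Pseudo-first-order k gives t1/2. Controls had no GSH.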

Data set [4] in a line: Reactivity of covalent reactive group using GSH reaction assessed as pseudo-first-order reaction at 37 degC by nuclear magnetic resonance spectroscopy. An outline of the steps:
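Electrophile standard at 2 mM and GSH solution at 20 mM, both in 100 mM phosphate pH 7.4 with 10% D2O, combined in an NMR tube. 1D 1H spectra with presaturation were acquired hourly for about 19 h. Pseudo-first-order k came from the natural log of the electrophile resonance area versus time, converted to t1/2.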

The term half-life denotes the time in which the quantity being followed falls by half.

Take `C/C=C(\C)S(=O)(=O)NC`: in data set [1], the K was below 0.2 ×10⁻³ /min.

As to `C=C(C)C(=O)Nc1ccccc1`, the K in data set [1] worked out at 0.2 ×10⁻³ /min.

Consider `CNC(=O)CBr`, for which the half-life in data set [2] was below 0.08 h. Moreover, the K in data set [3] is above 140 ×10⁻³ /min.

As to `CC#CC(=O)NC`, the K in data set [4] came to 0.3 ×10⁻³ /min.

Take `N#CN1CCCCC1`: the K in data set [4] worked out at 0.8 ×10⁻³ /min.

On to `CNC(=O)C1=CCCC1`, for which the K in data set [1] is below 0.2 ×10⁻³ /min.

For the compound `CNC(=O)CCl`, the half-life in data set [2] is 3.2 h. Besides, the K in data set [3] worked out at 3.6 ×10⁻³ /min.

As for `C=C(C)S(=O)(=O)NC`, the K is below 0.2 ×10⁻³ /min in data set [3] and 0.4 ×10⁻³ /min in data set [1].

Consider `CNC(=O)C1=CCC1`, for which the K in data set [1] was 0.6 ×10⁻³ /min.

`CC1CCCN1C#N` (stereo unspecified): the K in data set [4] was found to be 0.6 ×10⁻³ /min.

Take `CN1CC=CC1=O`: the K in data set [3] stood at 0.4 ×10⁻³ /min.

`N#Cc1ccccn1`: in data set [2], the half-life is 25 h. Also, in data set [4], the K was found to be 0.5 ×10⁻³ /min.

`CN1CCC=CS1(=O)=O`: in data set [3], the K was determined as 0.2 ×10⁻³ /min.

Regarding `CNC(=O)C(C)Cl` (stereo unspecified), the K in data set [1] was 0.6 ×10⁻³ /min.

As to `C=CC(=O)NC`, the half-life in data set [2] is 17 h. The K in data set [4] came out at 0.7 ×10⁻³ /min.

With `C=CC(=O)N1CCCCC1`, the K in data set [3] amounted to 0.4 ×10⁻³ /min.

For the compound `C=CC(=O)NCc1cccc(OC)c1`, in data set [3], the K came out at 0.4 ×10⁻³ /min.

On to `CN1CC=CS1(=O)=O`, for which the K in data set [3] came to 0.4 ×10⁻³ /min.

With `N#CN1CCCC1` [CYANO-PYRROLIDINE], in data set [2], the half-life was 2.2 h. Also, the K in data set [4] worked out at 5.3 ×10⁻³ /min.

On to `CNC(=O)/C=C/CN1CCOCC1`, for which the half-life in data set [2] is 28 h.

The record behind these values is ChEMBL document CHEMBL3352789, “Chemical and computational methods for the characterization of covalent reactive groups for the prospective design of irreversible inhibitors” (J Med Chem, 2014).
